Columns and labels:
[1] = molecular target: Macrophage-stimulating protein receptor (Homo sapiens) (UniProt Q04912); assay: Inhibition of Ron at 10 uM
[2] = molecular target: Proto-oncogene tyrosine-protein kinase Src (Homo sapiens) (UniProt P12931); assay: Inhibition of Src at 10 uM
[3] = molecular target: Insulin receptor (Homo sapiens) (UniProt P06213); assay: Inhibition of IR at 10 uM
[4] = molecular target: Fibroblast growth factor receptor 1 (Homo sapiens) (UniProt P11362); assay: Inhibition of FGFR1 at 10 uM
[5] = molecular target: Receptor-type tyrosine-protein kinase FLT3 (Homo sapiens) (UniProt P36888); assay: Inhibition of Flt3 at 10 uM
[6] = Inhibition of Bcr-Abl T315 mutant at 10 uM
[7] = molecular target: Cyclin-dependent kinase 2 (Homo sapiens) (UniProt P24941); assay: Inhibition of Cdk2 at 10 uM
[8] = molecular target: Epidermal growth factor receptor (Homo sapiens) (UniProt P00533); assay: Inhibition of EGFR at 10 uM
[9] = molecular target: Aurora kinase B (Homo sapiens) (UniProt Q96GD4); assay: Inhibition of Aurora B at 10 uM
[10] = molecular target: T1, Vascular endothelial growth factor receptor 2 (Homo sapiens, UniProt P35968); assay: Inhibition of VEGFR2 by HTRF assay in presence of 2 uM ATP
How it was run: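 HTRF kinase assay with KDR enzyme (3–4 ng) and biotinylated pGAT substrate. ATP added to start, 45 min at RT. Stopped with EDTA/KF buffer plus Eu-cryptate anti-phosphotyrosine antibody, 2 h RT, then HTRF read. IC50 from 10-point log concentration curves, mean of at least two duplicate runs.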

[11] = molecular target: Bcr/Abl fusion protein (Homo sapiens) (UniProt P00519+P11274); assay: Inhibition of Bcr-Abl at 10 uM; format: protein assay
[12] = Inhibition of PKA at 10 uM
[13] = molecular target: Hepatocyte growth factor receptor (Homo sapiens) (UniProt P08581); assay: Inhibition of c-Met at 10 uM
[14] = molecular target: T1, Vascular endothelial growth factor receptor 2; assay: Inhibition of VEGF-induced phosphorylation of VEGFR2 by cell-based ELISA
[15] = molecular target: Vascular endothelial growth factor receptor 1 (Homo sapiens, UniProt P17948); assay: Inhibition of VEGFR1 by HTRF assay
[16] = molecular target: T2, Aurora kinase A (Homo sapiens) (UniProt O14965); assay: Inhibition of Aurora A at 10 uM
T2 sequence (whole entry): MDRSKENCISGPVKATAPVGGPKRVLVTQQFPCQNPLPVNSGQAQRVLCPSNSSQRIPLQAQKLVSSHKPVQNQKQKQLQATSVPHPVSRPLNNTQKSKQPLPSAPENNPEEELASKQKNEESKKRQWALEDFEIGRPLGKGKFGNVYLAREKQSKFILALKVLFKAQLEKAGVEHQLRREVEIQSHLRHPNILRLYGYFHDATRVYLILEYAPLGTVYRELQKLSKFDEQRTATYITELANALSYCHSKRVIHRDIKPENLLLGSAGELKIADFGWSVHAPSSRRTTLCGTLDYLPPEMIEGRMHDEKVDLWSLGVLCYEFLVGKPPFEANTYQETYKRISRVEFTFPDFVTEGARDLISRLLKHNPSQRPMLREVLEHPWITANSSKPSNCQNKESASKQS

[17] = molecular target: Cyclin-dependent kinase 1 (Homo sapiens) (UniProt P06493); assay: Inhibition of Cdk1 at 10 uM
[18] = molecular target: Receptor tyrosine-protein kinase erbB-2 (Homo sapiens) (UniProt P04626); assay: Inhibition of ErbB2 at 10 uM
[19] = molecular target: Serine/threonine-protein kinase PLK1 (Homo sapiens) (UniProt P53350); assay: Inhibition of Plk1 at 10 uM
[20] = molecular target: Glycogen synthase kinase-3 beta (Homo sapiens) (UniProt P49841); assay: Inhibition of GSK3-beta at 10 uM
[21] = molecular target: Insulin-like growth factor 1 receptor (Homo sapiens) (UniProt P08069); assay: Inhibition of IGF1R at 10 uM

T1 sequence (P35968 whole entry): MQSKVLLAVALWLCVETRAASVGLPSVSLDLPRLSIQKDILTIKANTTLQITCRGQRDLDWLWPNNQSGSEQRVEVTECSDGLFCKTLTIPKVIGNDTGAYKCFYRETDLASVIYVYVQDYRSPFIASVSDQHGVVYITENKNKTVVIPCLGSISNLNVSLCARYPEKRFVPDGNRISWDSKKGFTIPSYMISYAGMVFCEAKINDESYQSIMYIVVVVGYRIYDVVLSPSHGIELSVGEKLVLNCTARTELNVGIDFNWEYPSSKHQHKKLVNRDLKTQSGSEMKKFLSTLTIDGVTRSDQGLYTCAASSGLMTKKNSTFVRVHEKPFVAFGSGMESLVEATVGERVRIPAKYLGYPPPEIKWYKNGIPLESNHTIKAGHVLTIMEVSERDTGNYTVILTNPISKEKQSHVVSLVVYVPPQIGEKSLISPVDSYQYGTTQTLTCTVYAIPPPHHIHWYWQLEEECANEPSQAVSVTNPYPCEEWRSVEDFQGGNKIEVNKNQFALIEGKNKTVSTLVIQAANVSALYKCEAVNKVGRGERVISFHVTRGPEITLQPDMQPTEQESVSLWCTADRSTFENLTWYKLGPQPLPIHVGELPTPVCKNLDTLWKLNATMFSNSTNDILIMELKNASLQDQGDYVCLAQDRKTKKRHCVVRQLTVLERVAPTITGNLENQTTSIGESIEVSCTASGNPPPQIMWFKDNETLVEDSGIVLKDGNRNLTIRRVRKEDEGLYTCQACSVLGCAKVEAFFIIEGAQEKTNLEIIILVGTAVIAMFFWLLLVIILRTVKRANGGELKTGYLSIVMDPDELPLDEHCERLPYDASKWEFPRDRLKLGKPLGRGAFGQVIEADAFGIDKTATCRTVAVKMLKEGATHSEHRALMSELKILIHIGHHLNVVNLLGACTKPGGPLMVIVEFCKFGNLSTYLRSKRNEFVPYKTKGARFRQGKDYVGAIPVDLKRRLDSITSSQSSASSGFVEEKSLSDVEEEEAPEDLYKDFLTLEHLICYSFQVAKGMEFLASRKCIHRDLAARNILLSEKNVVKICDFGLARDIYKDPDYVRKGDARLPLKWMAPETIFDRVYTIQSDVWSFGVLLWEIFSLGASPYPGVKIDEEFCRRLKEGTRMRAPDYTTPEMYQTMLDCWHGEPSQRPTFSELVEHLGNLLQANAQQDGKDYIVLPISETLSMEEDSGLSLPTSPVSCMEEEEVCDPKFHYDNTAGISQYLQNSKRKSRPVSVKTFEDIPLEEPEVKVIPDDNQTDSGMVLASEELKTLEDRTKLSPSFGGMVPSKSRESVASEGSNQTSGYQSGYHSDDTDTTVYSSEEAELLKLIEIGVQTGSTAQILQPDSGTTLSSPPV
Sequence of Receptor-type tyrosine-protein kinase FLT3 (Homo sapiens) (P36888 whole entry): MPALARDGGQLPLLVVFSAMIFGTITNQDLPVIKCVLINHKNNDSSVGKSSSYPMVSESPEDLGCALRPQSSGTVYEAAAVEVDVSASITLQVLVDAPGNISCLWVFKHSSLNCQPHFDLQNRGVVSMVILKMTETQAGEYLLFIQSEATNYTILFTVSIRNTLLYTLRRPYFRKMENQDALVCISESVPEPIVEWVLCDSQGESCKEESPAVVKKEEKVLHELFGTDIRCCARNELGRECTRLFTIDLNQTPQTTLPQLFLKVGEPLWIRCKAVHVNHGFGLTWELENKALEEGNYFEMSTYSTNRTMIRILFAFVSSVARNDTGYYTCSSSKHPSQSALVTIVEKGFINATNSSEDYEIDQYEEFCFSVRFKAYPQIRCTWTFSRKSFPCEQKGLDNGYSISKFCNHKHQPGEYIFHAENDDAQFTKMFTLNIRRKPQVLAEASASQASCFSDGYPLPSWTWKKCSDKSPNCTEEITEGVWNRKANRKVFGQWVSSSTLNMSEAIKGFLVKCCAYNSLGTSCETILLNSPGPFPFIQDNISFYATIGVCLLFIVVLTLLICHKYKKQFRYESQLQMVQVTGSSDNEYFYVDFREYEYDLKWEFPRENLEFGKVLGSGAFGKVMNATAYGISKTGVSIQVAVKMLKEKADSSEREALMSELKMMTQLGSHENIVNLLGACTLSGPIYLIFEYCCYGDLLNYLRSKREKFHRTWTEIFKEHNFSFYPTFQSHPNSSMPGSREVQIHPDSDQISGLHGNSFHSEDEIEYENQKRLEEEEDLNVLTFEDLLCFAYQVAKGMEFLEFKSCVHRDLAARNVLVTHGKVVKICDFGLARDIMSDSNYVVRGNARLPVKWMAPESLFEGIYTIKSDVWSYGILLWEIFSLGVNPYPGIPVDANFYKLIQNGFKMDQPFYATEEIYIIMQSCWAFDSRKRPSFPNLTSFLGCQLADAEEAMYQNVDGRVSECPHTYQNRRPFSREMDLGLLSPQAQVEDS
Sequence of Epidermal growth factor receptor (Homo sapiens) (P00533 whole entry): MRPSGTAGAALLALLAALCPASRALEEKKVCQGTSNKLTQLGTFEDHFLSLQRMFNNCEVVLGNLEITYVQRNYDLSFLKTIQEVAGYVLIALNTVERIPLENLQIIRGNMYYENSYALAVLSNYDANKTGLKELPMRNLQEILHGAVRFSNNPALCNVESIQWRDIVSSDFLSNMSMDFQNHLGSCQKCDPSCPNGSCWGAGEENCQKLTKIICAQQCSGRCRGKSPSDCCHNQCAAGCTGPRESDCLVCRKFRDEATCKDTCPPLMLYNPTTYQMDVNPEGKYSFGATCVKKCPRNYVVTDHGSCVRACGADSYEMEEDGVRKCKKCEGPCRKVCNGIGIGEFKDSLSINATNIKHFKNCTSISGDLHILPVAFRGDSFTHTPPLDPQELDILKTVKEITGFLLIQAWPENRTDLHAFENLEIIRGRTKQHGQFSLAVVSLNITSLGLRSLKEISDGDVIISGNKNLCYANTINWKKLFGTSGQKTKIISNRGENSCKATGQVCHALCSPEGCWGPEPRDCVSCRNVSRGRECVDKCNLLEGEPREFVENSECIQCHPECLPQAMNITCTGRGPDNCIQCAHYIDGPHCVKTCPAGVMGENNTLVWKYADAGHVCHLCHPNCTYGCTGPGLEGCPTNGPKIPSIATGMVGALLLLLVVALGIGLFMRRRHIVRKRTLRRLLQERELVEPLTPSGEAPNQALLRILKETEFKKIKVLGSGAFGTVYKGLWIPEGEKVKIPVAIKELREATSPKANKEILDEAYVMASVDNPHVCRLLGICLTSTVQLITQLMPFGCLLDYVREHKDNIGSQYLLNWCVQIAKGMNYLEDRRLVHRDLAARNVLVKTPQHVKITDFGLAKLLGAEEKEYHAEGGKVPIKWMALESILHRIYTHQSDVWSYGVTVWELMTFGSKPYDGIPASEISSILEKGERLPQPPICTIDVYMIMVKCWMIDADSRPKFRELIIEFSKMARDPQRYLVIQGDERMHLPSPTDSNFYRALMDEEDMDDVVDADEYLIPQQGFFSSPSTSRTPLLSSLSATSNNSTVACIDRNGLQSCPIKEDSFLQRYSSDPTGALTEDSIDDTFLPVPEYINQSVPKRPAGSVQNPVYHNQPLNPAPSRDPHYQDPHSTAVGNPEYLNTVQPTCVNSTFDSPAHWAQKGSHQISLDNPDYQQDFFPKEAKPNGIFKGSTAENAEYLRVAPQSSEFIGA
Sequence of Receptor tyrosine-protein kinase erbB-2 (Homo sapiens) (P04626 whole entry): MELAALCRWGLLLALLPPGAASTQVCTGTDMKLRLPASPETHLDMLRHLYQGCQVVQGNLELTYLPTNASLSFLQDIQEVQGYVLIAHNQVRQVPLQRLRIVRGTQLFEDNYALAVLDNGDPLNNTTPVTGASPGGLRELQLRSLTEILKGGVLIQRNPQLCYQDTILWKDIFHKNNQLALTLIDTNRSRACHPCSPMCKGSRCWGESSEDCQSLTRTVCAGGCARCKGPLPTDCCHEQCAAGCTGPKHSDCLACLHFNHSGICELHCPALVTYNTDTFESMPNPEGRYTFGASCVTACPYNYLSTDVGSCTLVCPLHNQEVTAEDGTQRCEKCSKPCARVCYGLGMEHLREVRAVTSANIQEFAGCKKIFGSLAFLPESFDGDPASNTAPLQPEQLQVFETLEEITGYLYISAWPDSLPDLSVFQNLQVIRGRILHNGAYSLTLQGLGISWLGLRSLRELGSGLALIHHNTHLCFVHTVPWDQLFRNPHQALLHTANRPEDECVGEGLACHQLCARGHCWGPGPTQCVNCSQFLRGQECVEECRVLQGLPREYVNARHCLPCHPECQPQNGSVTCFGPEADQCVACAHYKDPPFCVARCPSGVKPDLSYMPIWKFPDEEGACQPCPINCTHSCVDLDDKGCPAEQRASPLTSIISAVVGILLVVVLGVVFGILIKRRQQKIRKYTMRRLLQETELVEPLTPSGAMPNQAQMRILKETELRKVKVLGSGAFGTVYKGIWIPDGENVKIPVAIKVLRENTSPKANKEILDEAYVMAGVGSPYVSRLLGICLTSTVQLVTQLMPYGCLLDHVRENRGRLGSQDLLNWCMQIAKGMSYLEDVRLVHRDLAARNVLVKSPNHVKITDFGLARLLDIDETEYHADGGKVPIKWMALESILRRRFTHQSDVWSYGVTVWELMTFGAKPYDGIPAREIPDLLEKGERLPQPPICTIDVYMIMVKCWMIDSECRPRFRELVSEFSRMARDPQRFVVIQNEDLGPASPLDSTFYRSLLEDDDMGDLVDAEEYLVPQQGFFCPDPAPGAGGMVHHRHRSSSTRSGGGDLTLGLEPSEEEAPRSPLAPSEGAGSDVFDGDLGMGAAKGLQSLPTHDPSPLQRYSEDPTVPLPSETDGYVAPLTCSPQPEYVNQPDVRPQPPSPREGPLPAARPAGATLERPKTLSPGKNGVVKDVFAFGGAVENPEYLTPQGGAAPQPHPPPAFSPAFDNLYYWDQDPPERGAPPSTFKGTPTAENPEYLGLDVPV
Sequence of Cyclin-dependent kinase 1 (Homo sapiens) (P06493 whole entry, looked up): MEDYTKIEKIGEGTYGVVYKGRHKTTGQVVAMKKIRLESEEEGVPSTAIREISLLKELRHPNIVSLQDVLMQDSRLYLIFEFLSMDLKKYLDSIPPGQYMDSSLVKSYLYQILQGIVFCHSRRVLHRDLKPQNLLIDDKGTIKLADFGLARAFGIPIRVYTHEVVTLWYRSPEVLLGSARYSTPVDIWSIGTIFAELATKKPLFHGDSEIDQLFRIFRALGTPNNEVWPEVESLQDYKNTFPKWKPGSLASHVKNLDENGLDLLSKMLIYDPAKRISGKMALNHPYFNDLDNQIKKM

SMILES	inhibition [1]	inhibition [2]	inhibition [3]	inhibition [4]	inhibition [5]	inhibition [6]	inhibition [7]	inhibition [8]	inhibition [9]	IC50 [10]	inhibition [11]	inhibition [12]	inhibition [13]	IC50 [14]	IC50 [15]	inhibition [16]	inhibition [17]	inhibition [18]	inhibition [19]	inhibition [20]	also measured
FC(F)(F)c1cccc(-n2cc(-c3ccccc3NCc3ccc4c(c3)OCO4)nn2)c1	< 30%	< 30%	< 30%	< 30%	< 30%	< 30%	< 30%	< 30%	< 30%	> 10000 nM	< 30%	< 30%	< 30%	> 10000 nM	> 10000 nM	< 30%	< 30%	< 30%	< 30%	< 30%	inhibition [21]: < 30%
Cc1cc(-n2cc(-c3ccccc3NCc3ccncc3)nn2)ccc1C(F)(F)F	< 30%	< 30%	< 30%	< 30%	< 30%	< 30%	< 30%	< 30%	< 30%	980 nM	< 30%	< 30%	< 30%	2020 nM	860 nM	< 30%	< 30%	< 30%	< 30%	< 30%	inhibition [21]: < 30%
FC(F)(F)c1ccc(-n2cc(-c3ccccc3NCc3ccncc3)nn2)cc1Cl	< 30%	< 30%	< 30%	< 30%	< 30%	< 30%	< 30%	< 30%	< 30%	930 nM	< 30%	< 30%	< 30%	2920 nM	1130 nM	< 30%	< 30%	< 30%	< 30%	< 30%	inhibition [21]: < 30%
FC(F)(F)Oc1cccc(-n2cc(-c3ccccc3NCc3ccncc3)nn2)c1	< 30%	< 30%	< 30%	< 30%	< 30%	< 30%	< 30%	< 30%	< 30%	66 nM	< 30%	< 30%	< 30%	85 nM	72 nM	< 30%	< 30%	< 30%	< 30%	< 30%	inhibition [21]: < 30%
CC(C)(C)c1ccc(-n2cc(-c3ccccc3NCc3ccncc3)nn2)cc1	< 30%	< 30%	< 30%	< 30%	< 30%	< 30%	< 30%	< 30%	< 30%	610 nM	< 30%	< 30%	< 30%	1630 nM	530 nM	< 30%	< 30%	< 30%	< 30%	< 30%	inhibition [21]: < 30%

The next lines start with results.

inhibition [1]	inhibition [2]	inhibition [3]	inhibition [4]	inhibition [5]	inhibition [6]	inhibition [7]	inhibition [8]	inhibition [9]	IC50 [10]	inhibition [11]	inhibition [12]	inhibition [13]	IC50 [14]	IC50 [15]	inhibition [16]	inhibition [17]	inhibition [18]	inhibition [19]	inhibition [20]	SMILES	also measured
< 30%	< 30%	< 30%	< 30%	< 30%	< 30%	< 30%	< 30%	< 30%	190 nM	< 30%	< 30%	< 30%	270 nM	170 nM	< 30%	< 30%	< 30%	< 30%	< 30%	Clc1cccc(-n2cc(-c3ccccc3NCc3ccnc4ccccc34)nn2)c1	inhibition [21]: < 30%
< 30%	< 30%	< 30%	< 30%	< 30%	< 30%	< 30%	< 30%	< 30%	270 nM	< 30%	< 30%	< 30%	330 nM	250 nM	< 30%	< 30%	< 30%	< 30%	< 30%	CC(C)(C)c1cccc(-n2cc(-c3ccccc3NCc3ccncc3)nn2)c1	inhibition [21]: < 30%
< 30%	< 30%	< 30%	< 30%	< 30%	< 30%	< 30%	< 30%	< 30%	> 10000 nM	< 30%	< 30%	< 30%	> 10000 nM	> 10000 nM	< 30%	< 30%	< 30%	< 30%	< 30%	Clc1cccc(-n2cc(-c3ccccc3NCc3c[nH]cn3)nn2)c1	inhibition [21]: < 30%
< 30%	< 30%	< 30%	< 30%	< 30%	< 30%	< 30%	< 30%	< 30%	> 10000 nM	< 30%	< 30%	< 30%	> 10000 nM	> 10000 nM	< 30%	< 30%	< 30%	< 30%	< 30%	Clc1cccc(-n2cc(-c3ccccc3NCc3ccccn3)nn2)c1	inhibition [21]: < 30%
< 30%	< 30%	< 30%	< 30%	< 30%	< 30%	< 30%	< 30%	< 30%	4230 nM	< 30%	< 30%	< 30%	> 10000 nM	> 10000 nM	< 30%	< 30%	< 30%	< 30%	< 30%	Clc1cccc(-n2cc(-c3ccccc3NCc3cccnc3)nn2)c1	inhibition [21]: < 30%
< 30%	< 30%	< 30%	< 30%	< 30%	< 30%	< 30%	< 30%	< 30%	> 10000 nM	< 30%	< 30%	< 30%	> 10000 nM	> 10000 nM	< 30%	< 30%	< 30%	< 30%	< 30%	Clc1cccc(-n2cc(-c3ccccc3NCc3ccc4c(c3)OCO4)nn2)c1	inhibition [21]: < 30%
< 30%	< 30%	< 30%	< 30%	< 30%	< 30%	< 30%	< 30%	< 30%	> 10000 nM	< 30%	< 30%	< 30%	> 10000 nM	> 10000 nM	< 30%	< 30%	< 30%	< 30%	< 30%	FC(F)(F)c1cccc(-n2cc(-c3ccccc3NCc3cccnc3)nn2)c1	inhibition [21]: < 30%
